Target: Melanocortin receptor 4 (Homo sapiens, UniProt P32245)
Assay: Displacement of [125I]NDP-alphaMSH from human melanocortin 4 receptor expressed in CHOK1 cells
Procedure, shortened: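 Membranes from CHO-K1 cells stably expressing human MC1, MC3, MC4 or MC5 receptor, 1–10 µg protein/well, in 50 mM Tris-HCl pH 7.4 with 0.2% BSA, 5 mM MgCl2, 1 mM CaCl2, 0.1 mg/mL bacitracin. Incubated with increasing test compound and 0.1–0.3 nM [125I]NDP-α-MSH, 90–120 min at 37 °C depending on subtype. Filtration on PEI-presoaked GF/C filters, cold buffer washes, radioactivity counted; nonlinear regression; three independent measurements.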

Chain of Melanocortin receptor 4 (P32245 whole entry): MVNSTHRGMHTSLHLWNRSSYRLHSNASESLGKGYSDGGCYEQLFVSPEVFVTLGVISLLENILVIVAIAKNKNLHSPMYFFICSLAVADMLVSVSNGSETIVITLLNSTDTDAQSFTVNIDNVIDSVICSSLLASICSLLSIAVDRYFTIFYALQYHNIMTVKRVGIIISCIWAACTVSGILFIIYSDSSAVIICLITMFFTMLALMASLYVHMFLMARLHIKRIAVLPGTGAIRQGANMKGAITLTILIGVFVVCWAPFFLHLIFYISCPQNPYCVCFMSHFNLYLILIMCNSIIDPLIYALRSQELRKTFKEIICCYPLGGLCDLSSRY

A Ki of 17 nM was found for `CC(C)CCN(CCC(C)C)C(=O)c1ccc2nc(NCc3ccccc3)n(CCCN3CCCCC3)c2c1` [2-(benzylamino)-N,N-diisopentyl-3-(3-(piperidin-1-yl)propyl)-3H-benzo[d]imidazole-5-carboxamide] in this work.

— BindingDB's records for doi:10.1016/j.bmcl.2007.06.010 (Institut Henri Beaufour, 2007)
